Reference: article PMC6593619 (Clinical Pharmacology and Therapeutics, 2019)
Where two headings read alike, the source gives them in different places.

Columns and labels:
[1] = format: in vivo, human; settings: for Relative difference in Cmax C vs. A (95% CI): esomeprazole 3 hours prior vs regorafenib alone; for Relative difference in Cmax B vs. A (95% CI): esomeprazole concomitant vs regorafenib alone; for Cmax (geomean (CV)) / Tmax: plasma; for Cmax (geomean (CV)): CV in %; for Tmax: human, oral, Tmax (median (IQR))
In short: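 mCRC or GIST patients: regorafenib 120 or 160 mg daily, 14-day loading, 5 days alone or with esomeprazole 40 mg daily (concomitant or 3 h prior); sequence A-B-C or C-B-A. Plasma predose to 24 h on days 21, 49, 77; UPLC-MS/MS. Log Cmax: mixed model (treatment, sequence, phase fixed; subject random), geometric-mean ratio, Bonferroni 97.5% CI. Tmax: Wilcoxon signed rank.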

[2] = erlotinib combined with omeprazole; cited from earlier work
[3] = mCRC, unselected group, third or fourth line; cited from earlier work
[4] = after oral administration; cited from earlier work
Toxicity = format: in vivo, human; settings: whole study period
In short: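 Incidence of toxicity tallied per phase in patients on regorafenib 120 or 160 mg daily, alone or with esomeprazole 40 mg daily; only toxicity new or worsened relative to baseline counted.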

[5] = cited from earlier work
[6] = compared with other TKIs, despite solid dispersion formulation; cited from earlier work
[7] = phase A: regorafenib alone, 120 mg at steady state
[8] = phase A: regorafenib alone, 120 mg once daily at steady state
[9] = phase B: regorafenib + esomeprazole 40 mg concomitant
[10] = phase B: regorafenib + esomeprazole concomitant
[11] = phase C: regorafenib + esomeprazole 40 mg 3 hours prior
[12] = phase C: regorafenib + esomeprazole 3 hours prior

Relative difference in Cmax C vs. A (95% CI) [1] | Relative difference in Cmax B vs. A (95% CI) [1] | Tmax (median (IQR)) [1, 7] | Cmax (geomean (CV)) [1, 8] | Cmax (geomean (CV)) [1, 9] | Tmax (median (IQR)) [1, 10] | Cmax (geomean (CV)) [1, 11] | Tmax (median (IQR)) [1, 12] | Compound | further results
−9.1% (−43.2 to 45.5%) | −10.4% (−34.6 to 22.8%) | 2.6 (1.5–4.0) hours | 1.6 (118.8) μg/mL | 1.4 (132.4) μg/mL | 2.3 (1.5–8.0) hours | 1.4 (107.6) μg/mL | 3.5 (2.5–6.0) hours | NC(=O)c1cc(Oc2ccc(NC(=O)Nc3ccc(Cl)c(C(F)(F)F)c3)c(F)c2)cc[n+]1[O-] [M‐5] | –
– | – | – | – | – | – | – | – | C#Cc1cccc(Nc2ncnc3cc(OCCOC)c(OCCOC)cc23)c1 [erlotinib] | Decrease in systemic exposure [2]: 46%
−9.3% (−38.1 to 32.9%) | −11.0% (−38.7 to 29.1%) | 3.3 (2.0–6.0) hours | 2.9 (72.0) μg/mL | 2.6 (60.9) μg/mL | 2.6 (2.1–3.5) hours | 2.6 (44.2) μg/mL | 3.5 (2.5–6.0) hours | CNC(=O)c1cc(Oc2ccc(NC(=O)Nc3ccc(Cl)c(C(F)(F)F)c3)c(F)c2)cc[n+]1[O-] [M‐2] | –

Compound | Relative difference in Cmax C vs. A (95% CI) [1] | Relative difference in Cmax B vs. A (95% CI) [1] | Tmax (median (IQR)) [1, 7] | Cmax (geomean (CV)) [1, 8] | Cmax (geomean (CV)) [1, 9] | Tmax (median (IQR)) [1, 10] | Cmax (geomean (CV)) [1, 11] | Tmax (median (IQR)) [1, 12] | further results
CNC(=O)c1cc(Oc2ccc(NC(=O)Nc3ccc(Cl)c(C(F)(F)F)c3)c(F)c2)ccn1 [Regorafenib, 4‐[4‐({[4‐chloro‐3‐(trifluoromethyl)phenyl]carbamoyl}amino)‐3‐fluorophenoxy]‐N‐methylpyridine‐2‐carboxamide] | −12.1% (−32.0 to 13.8%) | −16.5% (−34.9 to 7.0%) | – | – | – | – | – | – | Median overall survival increase compared with placebo [3]: 1.4 months; Time of maximum concentration (Tmax) [4]: 3 to 4 h; Incidence of anorexia ≥ grade 3 (Toxicity): 14%; Incidence of hand/foot skin reaction ≥ grade 3 (Toxicity): 14%; Incidence of hypertension ≥ grade 3 (Toxicity): 64%; Incidence of anorexia (Toxicity; all grades): 71%; Incidence of fatigue (Toxicity; all grades): 71%; Incidence of hand/foot skin reaction (Toxicity; all grades): 64%; Incidence of hypertension (Toxicity; all grades): 71%; Incidence of stomatitis (Toxicity; all grades): 57%; Incidence of hoarseness (Toxicity; all grades, 14 patients): 79%; Basic predicted pKa [5]: around 2; Solubility [6]: low solubility; Pharmacokinetic interaction with esomeprazole ([1]; esomeprazole concomitant or 3 hours prior): did not reveal a significant pharmacokinetic interaction; Tmax ([1]; 120 mg, phase A: regorafenib alone, 120 mg at steady state): 2.5 h; Tmax [1, 10]: 2.5 h; Tmax [1, 12]: 3 h
